Results from ChEMBL document CHEMBL1124777, “Specific bradycardic agents. 1. Chemistry, pharmacology, and structure-activity relationships of substituted benzazepinones, a-new class of compounds exerting antiischemic properties” (1990).
≈ marks a conversion by molar mass, not a printed value.

Assays:
Rattus norvegicus = assay: Bradycardic activity measured as a percentage decrease of heart rate after 5 mg/kg intravenous administration in anesthetized rats; assay type: functional
Procedure, shortened: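 Male Chbb:THOM rats (200–250 g) were anesthetized with pentobarbital sodium 50 mg/kg ip, with tracheal cannulation and artificial respiration. Heart rate was recorded continuously by an ECG-triggered beat-to-beat tachograph. Dose was 5 mg/kg iv via the jugular vein. Rate was read at 2, 5 and 20 min, and the reduction taken at 5 min.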

[1] = Ratio between the EC30 values of atrial contractility and atrial rate; assay type: functional, Cardiac atrium
Procedure, shortened: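 Isolated guinea pig atria (300–500 g, either sex) in modified Tyrode's gassed with 98% O2/2% CO2, resting tension 1 g, isometric recording. Rate measured in spontaneously beating atria at 37 °C after ≥30 min equilibration. Contractility (g) measured in left atria paced at 2.5 Hz (3 ms pulses, 1.5× threshold), 30 °C, 20 min equilibration. EC30 is the concentration lowering the predrug value by 30%.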

Cavia porcellus [2] = species: Cavia porcellus; assay: Evaluated in vitro for its effect on atrial contractility in electrically stimulated isolated guinea pig left atria; conditions: Cardiac atrium
Cavia porcellus [3] = species: Cavia porcellus; assay: Evaluated in vitro for the effect on spontaneous atrial rate in isolated guinea pig atria; assay type: functional; conditions: Cardiac atrium
Procedure, shortened: (§1)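 Spontaneously beating guinea pig atria (either sex, 300–500 g) were held in modified Tyrode's solution gassed with 98% O₂/2% CO₂, at 1 g resting tension and 37 °C. Equilibration lasted at least 30 min, until rate varied by no more than 5 beats/min. Recording was isometric. EC₃₀ is the concentration lowering predrug rate by 30%, given with 95% confidence limits.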

[4] = Ratio between the EC30 values of aortic contracture and atrial rate; assay type: functional, Cardiac atrium
Procedure, shortened: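 Guinea pig atria (300–500 g, either sex) in modified Tyrode's gassed with 98% O2/2% CO2, resting tension 1 g. Rate measured in spontaneously beating atria at 37 °C after at least 30 min equilibration. Rabbit aortic strips contracted with 40 mM KCl plus 1.8 mM CaCl2 to a plateau. EC30 is the concentration relaxing the contracture, or lowering the predrug rate, by 30%.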

Oryctolagus cuniculus = species: Oryctolagus cuniculus; assay: Evaluated in vitro for the effect on K+ induced aortic contraction in isolated aortic strips of rabbit; assay type: functional; conditions: Aorta
Cavia porcellus [5] = species: Cavia porcellus; assay: Evaluated in vitro for the effect on spontaneous rate in isolated guinea pig atria; assay type: functional; procedure, shortened: as §1
Felis catus [6] = assay: Evaluated in vivo for bradycardic activity in anesthetized cat as a measure of percent decrease of heart rate after 1 mg/kg intravenous administration; assay type: functional
Felis catus [7] = assay: Evaluated in vivo for bradycardic activity in anesthetized cat as a measure of % decrease of heart rate after 1 mg/Kg intravenous administration of the compound.; assay type: functional

SMILES | Decrease (Rattus norvegicus) [%] | further results
C=CCN(CCCN1CCc2cc(OC)c(OC)cc2CC1=O)CCc1ccc(OC)c(OC)c1.Cl | -65 | 
COc1ccc(CCN(C)CCC[C@@](C#N)(c2ccc(OC)c(OC)c2)C(C)C)cc1OC [(S)-VERAPAMIL] |  | Ratio [1]: 0.88; EC30 (Cavia porcellus [2]): 0.0611 µg/mL (≈ 0.134 µM); EC30 (Cavia porcellus [3]): 0.0694 µg/mL (≈ 0.153 µM); Ratio [4]: 0.409; EC30 (Oryctolagus cuniculus): 0.0284 µg/mL (≈ 0.0625 µM)
COc1ccc(CCN(C)CCCN2CCc3cc(OC)c(OC)cc3CC2=O)cc1.Cl | -42 | 
COc1cc2c(cc1OC)CC(=O)N(CCCN(C)CCc1ccc(N)cc1)CC2 | -30 | 
COC(=O)C1=C(C)NC(C)=C(C(=O)OC)C1c1ccccc1[N+](=O)[O-] [NIFEDIPINE] |  | Ratio [1]: 0.135; EC30 (Cavia porcellus [2]): 0.0149 µg/mL (≈ 0.043 µM); EC30 (Cavia porcellus [3]): 0.11 µg/mL (≈ 0.318 µM); Ratio [4]: 0.036; EC30 (Oryctolagus cuniculus): 0.00397 µg/mL (≈ 0.0115 µM)
COc1ccc(N(C)CCCN2CCc3cc(OC)c(OC)cc3CC2=O)cc1OC | -17 | 
COc1ccc(CCCN(C)CCCN2CCc3cc(OC)c(OC)cc3CC2=O)cc1OC.Cl | -55 | 
COc1ccc(CCN(CCCN2CCc3cc(OC)c(OC)cc3CC2=O)CCc2ccc(OC)c(OC)c2)cc1OC | -28 | 
COc1ccc(SCCN(C)CCCN2CCc3cc(OC)c(OC)cc3CC2=O)cc1OC.Cl | -44 | 
COc1cc2c(cc1OC)CC(=O)N(CCCN(C)CCc1ccccc1)CC2.Cl.Cl | -52 | 
COc1ccc(OCCCN(C)CCCN2CCc3cc(OC)c(OC)cc3CC2=O)cc1OC.Cl | -63 | 
COc1ccc(CCN(C)CCCN2CCc3c(OC)ccc(OC)c3CC2=O)cc1OC.Cl | -21 | 
COc1ccc2c(c1)CCN(CCCN(C)CCc1ccc(OC)c(OC)c1)C(=O)C2.Cl | -31 | 
COc1ccc(CN(C)CCCN2CCc3cc(OC)c(OC)cc3CC2=O)cc1OC | -26 | 
COc1ccc(OCCN(C)CCCN2CCc3cc(OC)c(OC)cc3CC2=O)cc1OC.Cl | -59 | 
CCCN(CCCN1CCc2cc(OC)c(OC)cc2CC1=O)CCc1ccc(OC)c(OC)c1.Cl | -56 | 
COc1ccc(CCN(CCCN2CCc3cc(OC)c(OC)cc3CC2=O)C(C)=O)cc1OC | -3 | 
COc1ccc(CCN(C)CC(O)CN2CCc3cc(OC)c(OC)cc3CC2=O)cc1OC (stereo not drawn) | -28 | 
COc1cc2c(cc1OC)CC(=O)N(CCCN(C)CCc1ccc(Cl)cc1)CC2.Cl | -55 | 
COc1ccc(OCCCCN(C)CCCN2CCc3cc(OC)c(OC)cc3CC2=O)cc1OC.Cl | -37 | 

SMILES | Decrease (Rattus norvegicus) [%] | further results
COc1ccc(CCN(C)CC(C)CN2CCc3cc(OC)c(OC)cc3CC2=O)cc1OC.Cl (stereo not drawn) | -43 | 
CCCCOc1ccc(CCN(C)CCCN2CCc3cc(OC)c(OC)cc3CC2=O)cc1 | -55 | 
COc1cc2c(cc1OC)CC(=O)N(CCCN(C)CCc1c(Cl)cccc1Cl)CC2.Cl.Cl.Cl.Cl | -13 | 
COc1cc2c(cc1OC)CC(=O)N(CCCN(C)CCc1ccc(C(C)(C)C)cc1)CC2.Cl.Cl | -58 | 
COc1ccc(CCN(C)CCCN2Cc3cc(OC)c(OC)cc3C2=O)cc1OC.Cl |  | Ratio [1]: 154; EC30 (Cavia porcellus [2]): 93.6 µg/mL; EC30 (Cavia porcellus [5]): 0.608 µg/mL; Decrease (Felis catus [6]): -16%; Ratio [4]: 35; EC30 (Oryctolagus cuniculus): 21.3 µg/mL
COc1ccc(NCCCN(C)CCCN2CCc3cc(OC)c(OC)cc3CC2=O)cc1OC | -51 | 
COc1ccc(CCN(C)CCCN2CCc3ccc(OC)c(OC)c3CC2=O)cc1OC.Cl | -34 | 
COc1cc2c(cc1OC)CC(=O)N(CCCN(C)CCc1ccc(N(C)C)cc1)CC2.Cl.Cl | -60 | 
COc1ccc(CCN(C)CCCCN2CCc3cc(OC)c(OC)cc3CC2=O)cc1OC.Cl | -33 | 
COc1cc2c(cc1OC)CC(=O)N(CCCN(C)CCc1ccc([N+](=O)[O-])cc1)CC2.Cl | -41 | 
CCOC(=O)N(CCCN1CCc2cc(OC)c(OC)cc2CC1=O)CCc1ccc(OC)c(OC)c1 | -8 | 
COc1ccc(CCCCN(C)CCCN2CCc3cc(OC)c(OC)cc3CC2=O)cc1OC.Cl | -46 | 
COc1cc2c(cc1OC)CC(=O)N(CCCN(C)CCc1ccc(OCc3ccccc3)cc1)CC2 | -27 | 
COc1ccc2c(c1)CC(=O)N(CCCN(C)CCc1ccc(OC)c(OC)c1)CC2.Cl.Cl | -44 | 
COc1cc2c(cc1OC)CC(=O)N(CCCN(C)CCc1ccc(Cl)c(Cl)c1)CC2.Cl.Cl | -47 | 
COc1ccc(NCCN(C)CCCN2CCc3cc(OC)c(OC)cc3CC2=O)cc1OC | -39 | 
COc1ccc(CCN(C)CCCN2CCc3cc4c(cc3CC2=O)OCCO4)cc1OC.Cl | -49 | 
COc1ccc(CCN(C)CCCN2CCc3cc4c(cc3CC2=O)OCO4)cc1OC.Cl | -42 | 
COc1cc2c(cc1OC)CC(=O)N(CCCN(C)CCc1ccc(O)cc1)CC2.Cl | -33 | 
COc1ccc(CCN(C)CCCN2CCc3ccccc3CC2=O)cc1OC.Cl | -35 | 

SMILES | Decrease (Rattus norvegicus) [%] | further results
COc1ccc(SCCCN(C)CCCN2CCc3cc(OC)c(OC)cc3CC2=O)cc1OC.Cl | -47 | 
COc1ccc(CCN(C)CCCN2CCc3c(C)c(C)c(C)c(C)c3CC2=O)cc1OC.Cl | -41 | 
COc1cc2c(cc1O)CCN(CCCN(C)CCc1ccc(OC)c(OC)c1)C(=O)C2.Cl | -47 | 
COc1ccc(CCN(C)CCCN2CCc3cc(OC)c(OC)cc3C2=O)cc1OC.Cl |  | Decrease (Felis catus [7]): -29%
COc1ccc(CCN(C)CCN2CCc3cc(OC)c(OC)cc3CC2=O)cc1OC.Cl | -13 | 
COc1ccc(CCN(C)CCCN2CCc3cc(O)c(O)cc3CC2=O)cc1OC | -30 | 
COc1ccc(CCNCCCN2CCc3cc(OC)c(OC)cc3CC2=O)cc1OC.Cl | -66 | 
COc1cc2c(cc1OC)CC(=O)N(CCCN(C)CCc1ccc(OS(C)(=O)=O)cc1)CC2.Cl | -46 | 
COc1cc2c(cc1O)CC(=O)N(CCCN(C)CCc1ccc(OC)c(OC)c1)CC2 | -29 | 
COc1ccc([C@@H]2Sc3ccccc3N(CCN(C)C)C(=O)[C@@H]2OC(C)=O)cc1 [DILTIAZEM] |  | Ratio [1]: 19.5; EC30 (Cavia porcellus [2]): 2.73 µg/mL (≈ 6.59 µM); EC30 (Cavia porcellus [3]): 0.14 µg/mL (≈ 0.338 µM); Ratio [4]: 0.53; EC30 (Oryctolagus cuniculus): 0.0741 µg/mL (≈ 0.179 µM)
COc1ccc(CC[N+](C)(C)CCCN2CCc3cc(OC)c(OC)cc3CC2=O)cc1OC.[I-] | -9 | 
COc1ccc(CCN(C)CCCN2CCCc3cc(OC)c(OC)cc3C2=O)cc1OC |  | Decrease (Felis catus [7]): -8%
COc1ccc(CCS(=O)(=O)CCCN2CCc3cc(OC)c(OC)cc3CC2=O)cc1OC | -1 | 
COc1ccc(CCSCCCN2CCc3cc(OC)c(OC)cc3CC2=O)cc1OC | 1 | 
COc1ccc(CCN(C)CCCN2CCc3cc(C)c(C)cc3CC2=O)cc1OC.Cl.Cl | -49 | 
COc1ccc(CC[S+]([O-])CCCN2CCc3cc(OC)c(OC)cc3CC2=O)cc1OC (stereo not drawn) | -4 | 
COc1cc(OC)c(CCN(C)CCCN2CCc3cc(OC)c(OC)cc3CC2=O)c(OC)c1.Cl | -25 | 
COc1ccc(CCN(C)CCCN2CCc3cc(OC)c(OC)cc3CC2=O)cc1OC.Cl [ZATEBRADINE HYDROCHLORIDE] | -56 | Decrease (Felis catus [7]): -56%; Ratio [1]: 3600; EC30 (Cavia porcellus [2]): 108 µg/mL; EC30 (Cavia porcellus [3]): 0.03 µg/mL; Ratio [4]: 500; EC30 (Oryctolagus cuniculus): 15 µg/mL
COc1cc2c(cc1OC)CC(=O)N(CCCN(C)CCc1cc(OC)c(OC)c(OC)c1)CC2.Cl | -21 | 
COc1ccc(CCCCCN(C)CCCN2CCc3cc(OC)c(OC)cc3CC2=O)cc1OC.Cl | -36 | 
